Experimental data gathered from unrelated publications.
Each line is one published result; the experiments were not run side by side.
Organism: Enterococcus faecalis
Read-out: microbial growth

`Cc1cc(=O)[nH]n1C(=O)c1ccc(-n2c(C)ccc2C)cc1` has an MIC of 125 µg/mL (broth dilution; ATCC14506; 18 h).
`CNC(=O)c1cc(Oc2ccc(NC(=O)Nc3ccc(Cl)c(C(F)(F)F)c3)cc2)ccn1` gave an MIC of greater than 100 µM.
For `Cc1ccc(C)n1-c1ccc(-c2nnc(-c3cccc([N+](=O)[O-])c3)[nH]2)cc1`, the MIC was 31.2 µg/mL (broth dilution; ATCC14506; 18 h).
`CC(C)Oc1c(NC(=O)c2ccc(NC(=O)[C@H](CC(N)=O)NC(=O)c3ccc(NC(=O)c4ccc(C#N)cn4)cc3)cc2)ccc(C(=O)Nc2ccc(C(=O)O)cc2)c1O` has an MIC of 0.125 µg/mL (ATCC29212).
`COc1cccc(-c2nc3ccccc3n2Cc2ccccc2)c1` gave an MIC of 64 µg/mL (broth dilution; ATCC29212).
The MIC of `Cc1ccc(C)n1-c1ccc(-c2nnc(-c3ccc(O)cc3)[nH]2)cc1` is reported as 31.2 µg/mL (broth dilution; ATCC14506; 18 h).
For `CSc1ccc(-c2nc3ccccc3[nH]2)cc1`, the MIC was 64 µg/mL (broth dilution; ATCC29212).
With `Cc1ccc(C)n1-c1ccc(-c2n[nH]c(=S)[nH]2)cc1` the MIC was 4 µg/mL (broth dilution; ATCC14506; 18 h).
The MIC of `C/C=C(\C)c1cc(O)c(C)c(OC(=O)c2c(C)cc(O)c(Cl)c2O)c1` is reported as 8 µg/mL (broth dilution; ATCC29212).
The MIC of `Cc1ccc(C)n1-c1ccc(-c2nnc(-c3ccc(N(C)C)cc3)[nH]2)cc1` is reported as 31.2 µg/mL (broth dilution; ATCC14506; 18 h).
`Cc1ccc2nc(-c3ccc(F)cc3)[nH]c2c1` has an MIC of 64 µg/mL (broth dilution; ATCC29212).
`Cc1ccc(C)n1-c1ccc(-c2nnc(-c3ccccc3Cl)[nH]2)cc1` gave an MIC of 16 µg/mL (broth dilution; ATCC14506; 18 h).
The MIC of `COc1ccc(-c2nc3ccc(C)cc3[nH]2)cc1OC` is reported as 128 µg/mL (broth dilution; ATCC29212).
With `C/C(=C\c1ccc(C#N)cc1)C(=O)Nc1ccc(C(=O)N[C@@H](CC(N)=O)C(=O)Nc2ccc(C(=O)Nc3ccc(C(=O)Nc4ccc(C(=O)O)cc4)c(O)c3OC(C)C)cc2)cc1` the MIC was 0.5 µg/mL (ATCC29212).
With `CN[C@H](CC(C)C)C(=O)N[C@H]1C(=O)N[C@@H](CC(N)=O)C(=O)N[C@H]2C(=O)N[C@H]3C(=O)N[C@H](C(=O)N[C@H](C(=O)O)c4cc(O)cc(O)c4-c4cc3ccc4O)[C@H](O)c3ccc(c(Cl)c3)Oc3cc2cc(c3O[C@@H]2O[C@H](CO)[C@@H](O)[C@H](O)[C@H]2O[C@H]2C[C@](C)(N)[C@H](O)[C@H](C)O2)Oc2ccc(cc2Cl)[C@H]1O` the MIC was 2 µg/mL (broth dilution; ATCC29212).
`CCn1cc(C(=O)O)c(=O)c2cc(F)c(N3CCNCC3)cc21` has an MIC of 4 µM (broth dilution; NCTC12697).
`Cc1ccc2nc(-c3ccco3)n(Cc3ccccc3)c2c1` gave an MIC of 128 µg/mL (broth dilution; ATCC29212).
With `C/C(O)=C1\C(=O)C(CC(C)C)N(C(=O)CCCCCc2ccccc2)C1=O` (centres unmarked) the MIC was less than 0.7 µg/mL (broth dilution; ATCC33186).
With `C/C=C(\C)c1cc(O)c(C)c(OC(=O)c2c(C)c(Cl)c(O)c(Cl)c2O)c1` the MIC was 8 µg/mL (broth dilution; ATCC29212).
With `Cc1ccc2nc(-c3c4ccccc4cc4ccccc34)[nH]c2c1` the MIC was 64 µg/mL (broth dilution; ATCC29212).
